Shown is part of a subset that was picked to be rich in hits.
CHOP UPR activ – apoptotic UPR (CHOP) activation; activation, % at 10 µM; 330,000 tested, 0.34% active; CHO-CHOP luciferase reporter, luminescence; percent of tunicamycin response over DMSO baseline;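 active = at 10 µM dose, activation of 40% or more, normalized to positive control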;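 note: 100% = tunicamycin at 10 µg/mL and 0% = DMSO alone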
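Material: CHO-CHOP cells, stable luciferase reporter of PERK-eIF2a-CHOP signalling; quantity: 500 reporter cells seeded per well; buffer or medium: F12 medium containing 10% fetal bovine serum; compound: one dose, 10 µM in 0.5% DMSO; incubation: 6 h compound treatment, 37 °C; measured by: Steady-Glo luciferase luminescence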
XBP1 UPR activ – adaptive UPR (XBP1) activation; CHO-XBP1 luciferase reporter, IRE1-XBP1 UPR activation, luminescence; percent of tunicamycin response, DMSO as zero; activation, % at 20 µM; 330,000 tested, 0.33% active;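 active = versus positive control, 20 µM dose yields 30% or more activation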;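 note: 100% = tunicamycin at 10 µg/mL and 0% = DMSO only wells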
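Material: CHO-XBP1 cells stably carrying IRE1-XBP1-driven luciferase reporter / Amount: 1000 cells per well / Compound: 20 µM, 1% DMSO / Times: 6 h treatment, 37 °C / Detection: luciferase luminescence / Measure: % activation of reporter signal versus tunicamycin and DMSO controls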
CHOP inhibitor – inhibitors of CHOP induction in ER stress response; CHO-K1 CHOP-promoter luciferase, tunicamycin-induced, 15-18 h; inhibition, % at 10 µM; 220,000 tested, 3.8% active;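 active = compounds that reduced the stress-induced luciferase reporter signal by more than about 70% of percent inhibition, limit read from the data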;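 note: 0% = tunicamycin plus vehicle and 100% = wells without tunicamycin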
Jurkat NFkB inh – lowers PMA/ionomycin-induced NF-kB signal in Jurkat cells | AID 435003 | 330,000 tested, 0.53% active | PMA/ionomycin-induced NF-kB luciferase reporter, luminescence | inhibition, % at 4 µM; in the data active = inhibition above about 50%
697 NFkB inh – lowers PMA/ionomycin-induced NF-kB signal in 697 B cells | inhibition, % at 4 µM | 697 B-cell NF-kB luciferase reporter, 16 h | 330,000 tested, 0.33% active | AID 435022; in the data active = inhibition above about 35%
Jurkat NFkB conf – lowers PMA/ionomycin-induced NF-kB signal in Jurkat cells; AID 435020; 2,700 tested, 27% active; shares compounds with Jurkat NFkB inh; inhibition, % at 4 µM; Jurkat NF-kB luciferase, 16 h;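 active = inhibition reaching about 45% at 4 µM in either replicate, limit read from the data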;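 note: plate controls were PMA/ionomycin stimulated DMSO wells for no effect and unstimulated DMSO wells for full effect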
697 NFkB conf – lowers PMA/ionomycin-induced NF-kB signal in 697 B cells; shares compounds with 697 NFkB inh; 697 B-cell NF-kB luciferase, 16 h; inhibition, % at 4 µM; 2,000 tested, 35% active; AID 449746; in the data active = inhibition mostly above about 28%, no sharp cut-off; inactive = mostly below about 22%
Active calls of the source: *; i = inactive; · = no result shown.

SMILES | CHOP UPR activ | XBP1 UPR activ | CHOP inhibitor | Jurkat NFkB inh | 697 NFkB inh | Jurkat NFkB conf | 697 NFkB conf
O=C(Nc1ccc(Cl)cc1)Nc1cccc(C(=O)O)c1 | -8 | -9 | 79* | 76* | 53* | 44 | 32*
O=C(Nc1nc2cc3c(cc2s1)OCCO3)c1cccs1 | -4 | -5 | 33 | -183 | -474 | -80 | -428
COc1ccc(-n2ncc3c(NCC(C)C)ncnc32)cc1 | 3 | -3 | 25 | -185 | -327 | -136 | -300
COc1ccccc1N1CC(C(=O)Nc2ccccc2N2CCCC2)CC1=O (centres undefined) | 0 | 0 | · | 2 | -8 | · | ·
Cc1nn(-c2nc3ccccc3[nH]2)c(N)c1-c1ccccc1 | 4 | 11 | 9 | -151 | -254 | -72 | -212
Nc1c(-c2ccccc2)cnc2c(-c3ccccc3)cnn12 | -2 | -8 | · | -231 | i | -190 | i
O=C(/C=C\Nc1ccc2c(c1)OCO2)c1ccc(Cl)s1 | -3 | -7 | 54 | -201 | -407 | -18 | -106
COCCn1c(C)cc(C2=NNC(=NC3CC3)SC2)c1C | -10 | -7 | 103* | 75* | 68* | 94* | 65*
CCCNC(=O)C1CC(=O)N(c2ccc(OCc3ccc(F)cc3)cc2)C1 (centres undefined) | 3 | -3 | · | -152 | -33 | -75 | ·
Fc1ccc(Nc2ccc3ccccc3n2)c(F)c1 | 1 | -4 | 51 | -211 | -242 | -138 | ·
COc1cccc2cc(-c3csc(NC(=O)CCC(=O)NCCCN4CCC(C)CC4)n3)c(=O)oc12 | 0 | -1 | -19 | -158 | -237 | -104 | ·
CCCCNc1ncnc2c1cnn2-c1ccc(Cl)cc1 | 3 | 5 | · | -25 | -308 | · | -324
N#Cc1ccccc1OCCCN1CCC(Cc2ccccc2)CC1 | 1 | 0 | · | 6 | -8 | · | ·
COc1ccc(-c2noc(-c3ccccc3F)n2)cc1 | -2 | -4 | 38 | -207 | -287 | -106 | -234
CCN(CC)S(=O)(=O)c1cccc(NC(=O)CNc2cccc(S(=O)(=O)N3CCCC3)c2)c1 | 6 | -2 | · | 56* | 43* | 58* | 67*
O=C(Cc1cccs1)Nc1ccccc1F | 0 | -1 | · | -6 | -14 | · | ·
COc1ccc2nc(NC(=O)c3cccs3)sc2c1 | 0 | -2 | 21 | -124 | -352 | · | -341
NNC(=O)c1ccc(CN2CCCCC2)o1 | -2 | 0 | 9 | -1 | -2 | · | ·
CCOc1ccc(-c2nnc(-c3cccs3)o2)cc1 | -3 | -3 | 32 | -93 | -251 | · | -212
N#Cc1nc(Nc2cccc(Cl)c2)c2ncn(C3CCCC3)c2n1 | 10 | 6 | · | -257 | -259 | -59 | -358
NC(=O)NC(=O)COC(=O)c1ccc(Cl)c(S(=O)(=O)N(Cc2ccccc2)c2ccc(Cl)cc2)c1 | -2 | 1 | -37 | 3 | 13 | · | ·
CCOc1ccc(-c2cc(C(=O)N/N=C/c3cccnc3)c3ccccc3n2)cc1 | 4 | 6 | · | 58* | -393 | -4 | -301
COc1ccccc1C(=O)Nc1nc2cc3c(cc2s1)OCCO3 | 2 | 0 | 24 | -160 | -194 | -98 | ·
O=C(Nc1ccc(N2CCCCC2)c(Cl)c1)c1cccnc1 | 6 | 0 | · | -153 | i | -48 | -267
CCOC(=O)c1c(N)sc(C(=O)Nc2ccccc2)c1C | 1 | -2 | -21 | -166 | -165 | -114 | ·
SMILES | CHOP UPR activ | XBP1 UPR activ | CHOP inhibitor | Jurkat NFkB inh | 697 NFkB inh | Jurkat NFkB conf | 697 NFkB conf
CN1/C(=C\C(=O)c2cccc([N+](=O)[O-])c2)Sc2ccccc21 | 8 | 6 | · | -175 | -101 | -1 | ·
Cc1cccc(C)c1OCC(=O)N=Nc1c(O)[nH]c2ccc(Br)cc12 | 1 | 24 | -10 | -5 | 16 | · | ·
O=C1c2ccccc2C(=O)N1c1cccnc1 | 0 | -1 | 6 | 53* | 45* | 12 | -19
O[C@@H]1[C@@H](O)C=C2CCN3Cc4cc5c(cc4[C@H]1C23)OCO5 (some centres undefined) | -3 | 0 | · | 96* | -289 | 89* | -229
COc1ccc(OC)c(NC(=O)C2CCN(c3cc(-c4ccccc4)nc4ncnn34)CC2)c1 | 2 | -2 | 16 | 25 | 24 | · | ·
COc1ccccc1C1NC=C([N+](=O)[O-])C=C1[N+](=O)[O-] (centres undefined) | 0 | -4 | -30 | 6 | 2 | · | ·
Cc1ccc(-n2ncc3c(=O)n(CC(=O)N4CCN(C(=O)c5ccco5)CC4)cnc32)cc1 | -2 | 3 | · | -8 | 7 | · | ·
Cc1ccccc1C(=O)N1CCC(C(=O)NC(C)c2ccc(-n3ccnc3)cc2)CC1 (centres undefined) | 1 | -3 | · | 14 | 12 | · | ·
C=C(C)C(O)CC/C(C)=C/Cc1c(O)ccc(C(=O)/C=C/c2ccc(O)cc2)c1O (centres undefined) | -4 | -8 | · | 15 | -24 | · | ·
Cc1cc(N)c2ccccc2[n+]1CCCCCCCCCC[n+]1c(C)cc(N)c2ccccc21 | · | · | -4 | · | · | · | ·
Cc1cc2nc(-c3ccc(NC(=O)C(C)C)cc3)oc2cc1C | 6 | -2 | 5 | -236 | -405 | -151 | -353
CCc1cc2c(=O)c(-c3ccc4c(c3)OCCO4)coc2cc1OC(=O)c1ccco1 | 1 | 1 | 21 | -223 | -360 | -129 | -407
Cn1nnc2cc(C(=O)Nc3ccc4ccccc4c3)ccc21 | 5 | 4 | -3 | -163 | -166 | -67 | ·
COc1cc(N2Cc3ccccc3C2)ccc1C=O | 2 | -3 | · | -41 | -250 | · | -209
Cc1ccc(NC(=O)C(=O)c2c[nH]c3ccccc23)cc1 | 9 | -2 | · | -215 | -330 | -124 | -313
COc1ccc(-c2cc(C(F)(F)F)nc(N3CCOCC3)n2)cc1OC | -1 | 3 | 62 | -10 | 7 | · | ·
O=C(Cc1ccc(F)cc1)Nc1c(C(=O)N2CCN(c3ncccn3)CC2)oc2ccccc12 | 0 | -2 | · | 17 | 1 | · | ·
O=C1CCCc2nc3c(cc21)C(O)Oc1c-3ccc2ccccc12 (centres undefined) | 5 | 5 | -21 | -156 | -208 | -66 | ·
CSc1ccc(/C=C(/NC(=O)c2ccco2)C(=O)N2CCOCC2)cc1 | 1 | 1 | · | 13 | 20 | · | ·
O=C(NC(=S)Nc1cccnc1)c1cccs1 | 0 | -3 | 19 | -17 | 0 | · | ·
Cc1cc(C)cc(NC(=O)c2cc(C)n(Cc3cccs3)c2C)c1 | 8 | 1 | -53 | 93* | -291 | 97* | -74
Cc1cnc(NC(=O)Nc2ccc(Cl)cc2)s1 | 8 | 0 | 12 | 81* | 65* | 24 | 49*
COc1ccc(C(CNC(=O)c2ccc(NS(=O)(=O)c3ccc(F)c(C)c3)cc2)N2CCOCC2)cc1 (centres undefined) | 1 | -1 | · | 15 | -3 | · | ·
Cc1cc(C)c2nc(NC(=O)C3CSC4(C)CCC(=O)N34)sc2c1 (centres undefined) | 3 | -1 | · | -7 | 47* | · | 45*
O=C(NC(=S)Nc1ccc(Cl)cn1)c1cccs1 | 2 | -5 | 15 | -164 | -324 | -100 | -167

From PubChem BioAssay
